Compound activity from PubChem BioAssay.
AI-2 QS mod: modulates the Vibrio harveyi AI-2 quorum sensing system | Vibrio harveyi JMH597 AI-2 luminescence/OD600 ratio, 9 h; stronger effect = lower value; strain lacks LuxN and CqsS sensors; 0 = neutral-control median | activity change, % at 7.5 µM | 300,000 tested, 0.4% active; in the data active = activity change below about -75%, passing the limit was not always enough; inconclusive = no clear call, values can overlap the other calls;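 also: luminescence divided by OD600 gain over 9 h not by final OD600 alone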
Wee1 degr inh: inhibitors of human Wee1 degradation | 220,000 tested, 1.2% active | AID 1321 | P30291 | reporter increase, % at 5 µM | HeLa Luc-Wee1K328M stability, luciferase luminescence; 100% = proteasome inhibitor MG132 effect;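 active = activation above the mean of all tested compounds plus 3 SD, set per screening run, cut at about 8.8% in these data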;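 also: cells exposed to compound for 20 h before luminescence read; 0% = DMSO alone and 100% = MG132 at 30 µM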
RanGTP-Impb inh: disruptors of Ran-importin-beta complex formation – biochemical, FRET, CFP-Ran, YFP-importin-beta, homogeneous, primary screen. cell-free CFP-Ran/YFP-importin-beta FRET ratio. inhibition, % (test concentration not listed). 300,000 tested, 1.1% active;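 active = more than half of the replicate wells show a fall in the fluorescence ratio signal beyond about 16%, limit read from the data, passing the limit was not always enough; inconclusive = exactly half of the replicate wells pass the set limit; inactive = fewer than half of replicates pass the limit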;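 also: 0% = DMSO wells and 100% = Ran loaded with GDP instead of GTP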
Runt-CBFb FRET: blocks binding of human RUNX1 Runt domain to CBFb; Q01196+Q13951; Cerulean-Runt/Venus-CBFb FRET ratio 530/480, 1 h; inhibition, % at 20 µM; 220,000 tested, 0.46% active;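 active = inhibition over about 50% at 20 µM in the single-dose screen, limit read from the data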;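 also: 0% = DMSO wells and 100% = excess unlabeled CBFb competitor control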
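Measured by: fluorescence energy transfer, 422 nm excitation, 530/480 nm emission; Assay system: Cerulean-Runt domain; Medium: Tris pH 7.5 buffer with BSA; Measure: loss of energy transfer signal; Controls: 5 µM unlabeled CBFb as full-inhibition high control; Incubation: protein complex preformed 1 h, compound exposure 1 h, room temperature, dark.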
proKLK7 act: activates the human kallikrein-7 zymogen; activation, % at 7 µM; 370,000 tested, 0.9% active; P49862; purified proKLK7, EDANS-DABCYL substrate fluorescence; 100% is mature enzyme control, 0% vehicle;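 active = activation above the mean of all tested compounds plus 3 SD, computed per campaign excluding outliers beyond control limits, cut at about 13% in these data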
Target sequence (P49862 whole entry, looked up): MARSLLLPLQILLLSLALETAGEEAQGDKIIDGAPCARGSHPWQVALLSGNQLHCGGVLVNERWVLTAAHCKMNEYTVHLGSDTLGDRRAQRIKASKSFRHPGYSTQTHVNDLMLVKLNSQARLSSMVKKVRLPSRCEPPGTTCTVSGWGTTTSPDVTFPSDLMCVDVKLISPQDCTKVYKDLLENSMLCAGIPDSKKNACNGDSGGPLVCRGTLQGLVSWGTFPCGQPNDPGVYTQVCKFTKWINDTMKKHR
Runt-SMMHC FRET: inhibitors of human RUNX1 Runt domain binding to CBFb-SMMHC; Q01196+Q13951; Cerulean-Runt/Venus-CBFb-SMMHC FRET ratio 530/480, 1 h; inhibition, % at 20 µM; 220,000 tested, 0.74% active; AID 1434;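 active = mean inhibition across duplicate retests at 20 µM reaching about 50%, limit read from the data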;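 also: 0% = DMSO wells and 100% = wells with excess untagged CBFb-SMMHC; inhibitors lower the FRET ratio by blocking Runt binding to CBFb-SMMHC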
Wee1 stab conf: confirmation of human Wee1 degradation inhibitors | activation, % at 5 µM | shares compounds with Wee1 degr inh | 1,100 tested, 4% active | HeLa Luc-Wee1K328M degradation, luminescence; vehicle 0%, proteasome-blocked wells 100% | AID 1410; in the data active = activation above about 8.9%
* marks the source's active call; other numbers are inactive results; ? = inconclusive; / = no result shown. Compounds with a hit are over-represented: about 2.9% of the library has one in this group of screens.

SMILES | AI-2 QS mod | Wee1 degr inh | RanGTP-Impb inh | Runt-CBFb FRET | proKLK7 act | Runt-SMMHC FRET | Wee1 stab conf
C=CCN=C1NC(c2ccc(C(F)(F)F)cc2)C(C(=O)OC)=C(C)N1C (configuration not stated) | / | / | / | / | 0.6 | / | /
CC(Sc1nnc2ccccn12)C(=O)Nc1ccc2c(c1)OCO2 (configuration not stated) | 35.2 | 3.1 | -2.5 | -1.6 | 0.6 | -1.2 | /
O=C(Nc1ccccc1N1CCN(C(=O)c2ccc(Cl)cc2)CC1)c1cccc(F)c1 | 26.0 | / | 4.0 | / | 0.7 | / | /
Cc1ccc(S(=O)(=O)N(C)c2c(C)ccc(S(=O)(=O)NC(C)(C)C)c2C)cc1 | 6.7 | -2.4 | -3.9 | -1.9 | 0.2 | 2.1 | /
N#Cc1cccc(NC(=O)CSc2nnc(-c3n[nH]c4ccccc34)o2)c1 | 37.1 | 21.5* | -1.7 | 1.3 | 0.3 | -8.8 | 3.2
CNCCCOc1ccc(C(C)(C)c2ccccc2)cc1 | 2.0 | -0.3 | -0.6 | -0.8 | / | -3.0 | /
O=[N+]([O-])c1ccccc1CSc1nc2ccccc2o1 | -3.5 | 44.2* | 2.7 | -1.5 | 0.1 | -1.6 | -0.8
O=C(c1ccccc1)N1CCC2CCN(S(=O)(=O)c3ccccc3)CC21 (configuration not stated) | / | / | / | / | 0.0 | / | /
O=C(COc1ccc(C(=O)c2ccc(F)cc2)cc1)NCc1ccc(F)cc1 | 22.5 | 10.9* | 7.6 | -0.2 | 0.3 | -0.9 | 13.8*
S=c1[nH]nc(Nc2ccc(Cl)cc2)s1 | -17.8 | 15.1* | 0.2 | 36.5 | 0.1 | 16.5 | 0.0
O=C(NCc1cccs1)c1cccc(Nc2nc3ccc(Br)cc3[nH]2)c1 | 11.1 | 14.8* | 0.8 | -1.0 | 0.7 | 9.8 | 3.0
Cc1nn(CC(=O)Nc2ccc3c(c2)oc2ccccc23)c(=O)c2ccccc12 | -39.4 | -0.3 | 0.1 | -2.1 | 0.3 | 1.0 | /
CC(=O)Nc1nc(C)c(CCC2OCCO2)c(=O)[nH]1 | 13.9 | 11.0* | -5.4 | 2.3 | 0.1 | 0.4 | -0.5
O=C(Cn1cnc2ccccc2c1=O)Nc1ccc2c(c1)OCCO2 | -68.6 | 10.9* | -0.8 | 0.8 | 0.4 | 1.2 | 5.8
CCn1c(CSc2nc3ccccc3s2)nnc1SCC(=O)OC(C)(C)C | -0.5 | -0.6 | ? | -0.6 | 0.2 | -0.1 | /
CCOC(=O)C1CCN(C(=O)c2oc3ccc(S(=O)(=O)N4CC(C)CC(C)C4)cc3c2C)CC1 (configuration not stated) | 10.3 | 10.9* | -0.5 | -7.6 | 0.1 | -0.5 | -2.1
COCCNC(=O)C1CCCN(C(=O)C2(c3ccc(Cl)cc3)CCCC2)CC1 (configuration not stated) | / | / | / | / | -0.2 | / | /
CCOC(=O)Cn1c(=NC(=O)CSC(C)=O)sc2ccccc21 | 23.5 | 16.3* | 0.5 | -1.1 | 0.4 | 1.7 | 3.3
COc1ccc(-c2c(C(=O)c3ccc(Br)cc3)[nH]c(N)c2C(=O)c2ccccc2)cc1OC | / | / | / | / | -0.2 | / | /
COc1ccc(N/C=C(\C=C\C#N)S(=O)(=O)c2ccccc2)cc1 | 8.5 | / | -1.3 | / | 0.2 | / | /
Cc1ccc(S(=O)(=O)N(C)CCCC(=O)NC(C)(C)C)cc1 | 42.5 | 12.0* | 1.5 | -0.1 | 0.1 | -0.4 | -0.9
CNS(=O)(=O)c1cccc(C(=O)OCC(=O)Nc2ccc(Cl)cn2)c1 | 25.1 | 12.0* | -4.0 | 1.5 | 0.6 | 0.7 | 1.5
CC(C)NS(=O)(=O)c1ccc(OCC(=O)N2CCc3ccccc3C2)cc1 | 20.7 | 12.7* | 1.9 | 1.6 | 0.2 | -1.0 | 2.9
C[C@H](CO)N1C[C@H](C)[C@@H](CN(C)S(=O)(=O)c2cccs2)Oc2c(NS(=O)(=O)c3ccccc3)cccc2C1=O | / | / | / | / | 0.0 | / | /
COc1ccc(Cl)cc1NC(=O)CN(C)C(=O)c1n[nH]c2ccccc12 | 24.6 | / | -2.8 | / | 0.1 | / | /
SMILES | AI-2 QS mod | Wee1 degr inh | RanGTP-Impb inh | Runt-CBFb FRET | proKLK7 act | Runt-SMMHC FRET | Wee1 stab conf
[O-][n+]1ccccc1/C=C/c1ccccc1 | 18.3 | / | 2.0 | / | 0.5 | / | /
C[C@@H]1COc2cc(N3CCSCC3)ccc2S(=O)(=O)N1 | / | / | / | / | 0.4 | / | /
CC(C)(C)NC(=O)C(c1ccc(F)cc1)N(Cc1cccs1)C(=O)c1ccc(CN2CCOCC2)o1 (configuration not stated) | 18.7 | 10.9* | ? | -1.4 | 0.0 | 2.7 | 1.6
Cc1nc2ccccc2c2oc(C(=O)N3CCN(c4ccc([N+](=O)[O-])cc4)CC3)cc12 | -1.4 | / | 5.7 | / | -0.4 | / | /
O=C(Nc1ccc(Cl)cc1)NC1CCCCC1 | 9.8 | 11.1* | -3.7 | / | 0.3 | 1.6 | 5.9
Cn1cc(Br)c(C(=O)NC2C3CC4CC(C3)CC2C4)n1 (configuration not stated) | 16.6 | 12.1* | -0.7 | -2.8 | 0.1 | 0.0 | -0.2
COc1ccc(/C=N/NC(=O)c2[nH]c3ccc(Br)cc3c2-c2ccccc2)c(C(=O)O)c1OC | 21.5 | -0.2 | ? | -0.2 | -0.1 | 2.8 | /
CCCc1c(-c2cccc(Br)c2)ncn1CCc1ccccc1OC | / | / | / | / | 0.5 | / | /
O=CN1CCN(C(=O)c2ccc(-c3nc4ccccc4s3)s2)CC1 | 24.8 | 16.6* | -4.2 | -2.3 | 0.2 | -1.4 | 1.6
CNc1oc(-c2ccccc2Cl)nc1C#N | 5.8 | 12.5* | 3.0 | -0.3 | -0.5 | -2.7 | 0.1
CCOc1ccc(S(=O)(=O)N(C)c2ccc(OCC(=O)N3c4ccc(C)cc4C4CN(C)CCC43)cc2)cc1 (configuration not stated) | 16.4 | 13.4* | 6.3 | -3.8 | 0.2 | -2.2 | 0.2
O=C(CN1CCN(Cc2ccc3c(c2)OCO3)CC1)N1CCc2[nH]c3ccc(F)cc3c2C1 | 20.0 | -1.9 | -5.0 | -18.1 | 1.9 | -20.6 | /
O=C(Nc1cccc([N+](=O)[O-])c1)c1ccc([N+](=O)[O-])o1 | / | / | / | / | 0.1 | / | /
COc1cc(C=C2C(=O)OC(C)(C)OC2=O)ccc1OCC(=O)Nc1ccccc1 | 16.2 | 15.3* | -3.1 | -0.5 | -0.7 | 3.4 | 3.2
Brc1ccc2nc(C3CCCCC3)c(CC3CCCCC3)n2c1 | / | / | / | / | 0.7 | / | /
COc1ccc(N/N=C/c2c(C(=O)O)ccc3ccccc23)cc1 | -3.9 | 2.2 | 10.6 | -1.2 | -75.3 | -9.9 | /
